Experimental data from publication PMC3799459 (Nucleic Acids Research, 2013).

Experiments:
DNMT1 [1] = biological target: T1, DNMT1 (Homo sapiens, UniProt P26358); experiment: SAM-competition assay on DNMT1; format: biochemical; settings: SAM 0.5-15 µM, DNA duplex 1.0 µM, inhibitor IC10 to IC80
Outline: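 DNMT1 Flashplate SPA in HEPES pH 7.2 buffer, 37°C, 2 h. [methyl-3H]SAM (0.6 TBq/mmol, isotopic dilution 1*:1) varied 0.5–15 µM at fixed 1.0 µM biotinylated DNA duplex. Test compound adjusted from IC10 to IC80 for each SAM level. IC50 at each SAM concentration from sigmoidal variable-slope fit; apparent kinetic constants per compound concentration by Michaelis–Menten fitting.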

DNMT1 [2] = biological target: T1, DNMT1; experiment: DNA-competition assay on DNMT1; format: biochemical; settings: DNA duplex 0.05-1.0 µM, SAM 15 µM (1*:2), inhibitor IC10 to IC80
Outline: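 Streptavidin Flashplate SPA with DNMT1 in HEPES pH 7.2 reaction buffer (EDTA, KCl, BSA), 37°C for 2 h. Biotinylated DNA duplex varied 0.05–1.0 µM; [methyl-3H]SAM (0.6 TBq/mmol) fixed at 15 µM, isotopic dilution 1*:2. Test compound adjusted from IC10 to IC80 at each DNA level. IC50 per DNA concentration from sigmoidal variable-slope fit; apparent kinetic constants from Michaelis–Menten fits at each compound concentration.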

DNMT1 [3] = biological target: T1, DNMT1; experiment: DMSO tolerance of the DNMT1 Flashplate assay; format: biochemical
human DNMT3A (DNMT3A-C) = human DNMT3A (DNMT3A-C) (Homo sapiens, UniProt Q9Y6K1); experiment: DNMT3A Flashplate SPA inhibition assay; format: biochemical
Sequence of human DNMT3A (DNMT3A-C) (Q9Y6K1 624-912): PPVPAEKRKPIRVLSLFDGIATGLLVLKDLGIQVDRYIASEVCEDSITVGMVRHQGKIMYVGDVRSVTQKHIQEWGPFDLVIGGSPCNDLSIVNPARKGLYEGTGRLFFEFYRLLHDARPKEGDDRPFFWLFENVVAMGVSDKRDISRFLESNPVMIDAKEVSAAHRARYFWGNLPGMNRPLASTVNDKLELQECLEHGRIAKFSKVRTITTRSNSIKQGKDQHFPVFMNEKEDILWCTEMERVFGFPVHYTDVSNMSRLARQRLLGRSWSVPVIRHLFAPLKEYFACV

M.SssI = M.SssI (Spiroplasma monobiae, UniProt P15840); experiment: M.SssI Flashplate SPA inhibition assay; format: biochemical, bacterial
Sequence of M.SssI (P15840 whole entry): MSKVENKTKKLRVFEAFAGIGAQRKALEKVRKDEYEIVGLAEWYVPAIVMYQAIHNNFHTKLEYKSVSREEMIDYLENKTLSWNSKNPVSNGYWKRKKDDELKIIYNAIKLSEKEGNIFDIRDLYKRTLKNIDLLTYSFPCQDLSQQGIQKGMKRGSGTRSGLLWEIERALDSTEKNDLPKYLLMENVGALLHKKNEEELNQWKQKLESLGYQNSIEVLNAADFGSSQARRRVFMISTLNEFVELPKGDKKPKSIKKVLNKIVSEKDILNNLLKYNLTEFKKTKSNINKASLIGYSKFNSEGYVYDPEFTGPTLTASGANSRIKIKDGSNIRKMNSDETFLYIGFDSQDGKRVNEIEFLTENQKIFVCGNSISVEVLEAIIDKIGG
Outline: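 Purchased M.SssI at 100 nM with 0.3 µM biotinylated non-methylated duplex and 1 µM SAM/[methyl-3H]SAM mix (3:1) in 1X NEBuffer 2; test compound ≤1% DMSO; 1 h at 37°C. Stopped in streptavidin Flashplate with 20 µM SAH, Tris-HCl pH 7.4; 1 h RT binding, Tween washes, scintillation cpm. %inhibition vs no-enzyme and no-compound controls; sigmoidal fit; two experiments in duplicate.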

DNMT1 [4] = biological target: T1, DNMT1; experiment: Km determination of DNMT1 substrates; format: biochemical; settings: read-out: Km of DNA for DNMT1; DNA 0.05-1.0 µM, 15 µM SAM

T1 sequence (P26358 whole entry): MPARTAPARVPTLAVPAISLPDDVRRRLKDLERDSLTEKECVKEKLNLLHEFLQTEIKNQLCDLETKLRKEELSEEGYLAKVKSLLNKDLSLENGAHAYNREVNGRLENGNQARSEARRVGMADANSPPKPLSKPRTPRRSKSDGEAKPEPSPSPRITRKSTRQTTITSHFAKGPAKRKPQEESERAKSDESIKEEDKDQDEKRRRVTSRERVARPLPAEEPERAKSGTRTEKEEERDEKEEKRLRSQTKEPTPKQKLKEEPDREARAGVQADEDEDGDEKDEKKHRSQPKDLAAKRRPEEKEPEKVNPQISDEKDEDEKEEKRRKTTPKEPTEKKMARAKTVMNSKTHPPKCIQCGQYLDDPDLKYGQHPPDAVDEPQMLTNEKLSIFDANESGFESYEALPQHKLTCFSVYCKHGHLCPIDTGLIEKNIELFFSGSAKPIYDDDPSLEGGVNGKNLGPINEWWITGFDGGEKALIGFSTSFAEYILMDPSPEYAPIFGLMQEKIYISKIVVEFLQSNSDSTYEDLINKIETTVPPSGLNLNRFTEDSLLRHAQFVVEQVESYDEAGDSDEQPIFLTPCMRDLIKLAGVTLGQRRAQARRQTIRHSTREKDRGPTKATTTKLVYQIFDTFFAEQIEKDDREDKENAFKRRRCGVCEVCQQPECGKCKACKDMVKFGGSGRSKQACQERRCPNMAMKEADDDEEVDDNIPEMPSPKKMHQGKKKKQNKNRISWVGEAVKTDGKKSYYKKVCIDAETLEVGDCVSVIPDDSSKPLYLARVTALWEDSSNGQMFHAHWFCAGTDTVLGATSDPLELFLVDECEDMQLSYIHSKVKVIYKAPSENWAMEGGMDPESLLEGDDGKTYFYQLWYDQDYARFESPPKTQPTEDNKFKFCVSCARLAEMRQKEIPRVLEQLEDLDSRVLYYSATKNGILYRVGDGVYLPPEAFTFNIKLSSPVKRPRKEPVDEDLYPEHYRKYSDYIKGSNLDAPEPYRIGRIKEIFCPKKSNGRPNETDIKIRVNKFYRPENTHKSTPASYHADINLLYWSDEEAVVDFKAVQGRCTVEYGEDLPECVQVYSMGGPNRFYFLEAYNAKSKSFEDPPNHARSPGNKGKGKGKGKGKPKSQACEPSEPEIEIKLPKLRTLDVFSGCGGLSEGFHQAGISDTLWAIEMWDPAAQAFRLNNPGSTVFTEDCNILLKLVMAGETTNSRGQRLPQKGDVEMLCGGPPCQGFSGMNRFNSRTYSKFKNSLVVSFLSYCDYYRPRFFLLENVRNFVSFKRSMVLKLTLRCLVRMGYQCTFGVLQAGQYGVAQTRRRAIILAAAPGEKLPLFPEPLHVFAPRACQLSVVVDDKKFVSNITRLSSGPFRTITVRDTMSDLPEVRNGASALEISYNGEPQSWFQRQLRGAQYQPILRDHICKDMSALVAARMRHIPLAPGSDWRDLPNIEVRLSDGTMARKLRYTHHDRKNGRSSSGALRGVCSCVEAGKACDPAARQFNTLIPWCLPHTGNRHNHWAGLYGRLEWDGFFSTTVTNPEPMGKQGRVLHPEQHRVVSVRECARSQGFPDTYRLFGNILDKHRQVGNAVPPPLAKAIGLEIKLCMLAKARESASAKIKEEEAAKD

Question: With O=C1c2ccccc2OC(c2ccccc2)C1(Cl)[N+](=O)[O-] (stereo not drawn) [Compound 47, 3-chloro-3-nitroflavanone] as the molecule, how does the “Mechanism of inhibition towards SAM” value (DNMT1 [1]) read?
Answer: Its value is “SAM non-competitive inhibitor”.

Question: And the “Mechanism of inhibition towards DNA” value (DNMT1 [2])?
Answer: Its value is “uncompetitive behavior”.

Question: What does the source list for C[S+](C)[O-] [DMSO]?
Answer: Stimulation of DNMT1 activity (DNMT1 [3]; 1 to 10% (v/v) DMSO): < 10%; Effect on DNMT1 activity (DNMT1 [3]; 15 to 50% (v/v) DMSO): inhibition

Question: Nc1ncnc2c1ncn2[C@@H]1O[C@H](C[C@@H](N)CC[C@H](N)C(=O)O)[C@@H](O)[C@H]1O [Sinefungin] was tested. Which “Mechanism of inhibition towards SAM” value (DNMT1 [1]) did it give?
Answer: The value was “SAM-competitive”.

Question: What about the “Mechanism of inhibition towards DNA” value (DNMT1 [2]) of the same molecule?
Answer: The value was “uncompetitive inhibition”.

Question: What about the IC50 (human DNMT3A (DNMT3A-C)) of the same molecule?
Answer: Its IC50 is 1.8 ± 0.6 µM.

Question: And the IC50 (M.SssI)?
Answer: The IC50 was 45 ± 7 µM.

B1: DNA: biotinylated hemimethylated DNA duplex with 8 CpG, substrate of DNMT1 (Table 1) (nucleic acid)
sense: GATCGCCGATGCGCGAATCGCGATCGATGCGAT
antisense: ATCGCATCGATCGCGATTCGCGCATCGGCGATC
modifications: biotin; hemimethylated CpG; printed: 5′-GATmCGCmCGATGmCGmCGAATmCGmCGATmCGATGmCGAT
Question: Which Km (DNMT1 [4]) does the source give for B1 here?
Answer: Its Km is ~0.27 µM.
